Results taken from ChEMBL document CHEMBL3286372, “Design, synthesis and structure-activity relationship of novel semi-synthetic flavonoids as antiproliferative agents” (2014).

Tests used:
SW-620 = experiment: Growth inhibition of human SW620 cells after 48 hrs by coulter counting analysis; type: functional; conditions: SW-620, 48 h
Method in brief: (§1)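 Five-dose NCI-60 follow-up, 0.01–100 µM, made from DMSO stock in buffered saline (final DMSO <1%), in duplicate wells. Cells in RPMI 1640 with 10% FBS at 6×10^4 cells/ml, 37 °C, 5% CO2, 48 h. Cells diluted tenfold in saline, Coulter-counted and corrected for dilution. GI50, TGI and LC50 taken from log concentration–percent growth curves.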

SK-MEL-5 = experiment: Growth inhibition of human SK-MEL-5 cells after 48 hrs by coulter counting analysis; type: functional; conditions: SK-MEL-5, 48 h; method in brief: as §1
SNB-19 = experiment: Growth inhibition of human SNB19 cells after 48 hrs by coulter counting analysis; type: functional; conditions: SNB-19, 48 h; method in brief: as §1
DU-145 [1] = experiment: Growth inhibition of human DU145 cells after 48 hrs by coulter counting analysis; type: functional; conditions: DU-145, 48 h
Method in brief: (§2)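 NCI five-dose screen at 0.01-100 µM, diluted from DMSO stocks in buffered saline (final DMSO <1%). Cells at 6×10^4 cells/ml in RPMI 1640 with 10% FBS, in duplicate wells, at 37 °C under 5% CO2 for 48 h. Cells diluted tenfold in saline and Coulter-counted. GI50, TGI and LC50 taken from log concentration-growth inhibition curves.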

A498 = experiment: Growth inhibition of human A498 cells after 48 hrs by coulter counting analysis; type: functional; conditions: A498, 48 h; method in brief: as §2
CAKI-1 = experiment: Growth inhibition of human CAKI-1 cells after 48 hrs by coulter counting analysis; type: functional; conditions: CAKI-1, 48 h; method in brief: as §2
[2] = Growth inhibition of human HCC2998 cells after 48 hrs by coulter counting analysis; type: functional; conditions: HCC 2998, 48 h; method in brief: as §2
PC-3 = experiment: Growth inhibition of human PC3 cells after 48 hrs by coulter counting analysis; type: functional; conditions: PC-3, 48 h; method in brief: as §1
[3] = Growth inhibition of human RXF393 cells after 48 hrs by coulter counting analysis; type: functional; conditions: RXF 393, 48 h; method in brief: as §1
K562 = experiment: Growth inhibition of human K562 cells after 48 hrs by coulter counting analysis; type: functional; conditions: K562, 48 h; method in brief: as §2
[4] = Growth inhibition of human UACC257 cells after 48 hrs by coulter counting analysis; type: functional; conditions: UACC-257, 48 h
Method in brief: (§3)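 NCI five-dose screen, 0.01-100 µM, from DMSO stocks diluted in buffer saline (final DMSO <1%). Cells grown in RPMI 1640 + 10% FBS, seeded at 6×10^4 cells/ml, in duplicate wells. Exposure 48 h at 37 °C, 5% CO2. Cells diluted 10-fold in saline and counted by Coulter counter. GI50 derived from log concentration–percent growth inhibition curves. Controls carried matching PBS/saline/DMSO.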

SN12C = experiment: Growth inhibition of human SN12C cells after 48 hrs by coulter counting analysis; type: functional; method in brief: as §1
[5] = Growth inhibition of human Hs 578T cells after 48 hrs by coulter counting analysis; type: functional; method in brief: as §2
[6] = target: Glycogen synthase kinase-3 beta (Homo sapiens) (UniProt P49841); experiment: Inhibition of GSK-3beta (unknown origin) at 20 uM after 30 mins by scintillation counting analysis relative to control
Glycogen synthase kinase-3 beta (Homo sapiens), sequence (P49841 whole entry, looked up): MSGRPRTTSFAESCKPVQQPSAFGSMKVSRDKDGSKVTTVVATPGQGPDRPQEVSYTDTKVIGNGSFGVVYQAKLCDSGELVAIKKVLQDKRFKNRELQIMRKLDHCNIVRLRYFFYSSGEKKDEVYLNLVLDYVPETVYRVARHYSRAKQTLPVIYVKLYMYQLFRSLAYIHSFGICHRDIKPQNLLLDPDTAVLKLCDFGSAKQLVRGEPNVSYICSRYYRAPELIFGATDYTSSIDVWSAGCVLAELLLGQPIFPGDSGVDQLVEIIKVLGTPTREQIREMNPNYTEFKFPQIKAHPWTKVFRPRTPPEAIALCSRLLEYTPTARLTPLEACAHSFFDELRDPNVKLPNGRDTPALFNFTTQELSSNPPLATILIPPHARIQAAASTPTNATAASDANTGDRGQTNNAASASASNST
Method in brief: (§4)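 Recombinant kinases, cloned, expressed and purified in-house. Radiometric ³³P-ATP assay with kinase at ~10-50 nM final and 1-5 µg peptide or protein substrate. Compound at 20 µM final, in duplicate. Reaction started by adding ATP, run 30 min at ambient temperature, then spotted on P81 phosphocellulose. Plates washed in 1% phosphoric acid and counted by scintillation. No-substrate blank subtracted. Result is mean % activity change versus DMSO control.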

NCI-H23 = experiment: Growth inhibition of human NCI-H23 cells after 48 hrs by coulter counting analysis; type: functional; conditions: NCI-H23, 48 h; method in brief: as §1
MDA-MB-231 = experiment: Growth inhibition of human MDA-MB-231 cells after 48 hrs by coulter counting analysis; type: functional; conditions: MDA-MB-231, 48 h; method in brief: as §2
HCT-116 = experiment: Growth inhibition of human HCT116 cells after 48 hrs by coulter counting analysis; type: functional; conditions: HCT-116, 48 h; method in brief: as §2
[7] = Growth inhibition of human BT549 cells after 48 hrs by coulter counting analysis; type: functional; conditions: BT-549, 48 h; method in brief: as §2
HOP-62 = experiment: Growth inhibition of human HOP62 cells after 48 hrs by coulter counting analysis; type: functional; conditions: HOP-62, 48 h; method in brief: as §2
[8] = Growth inhibition of human OVCAR8 cells after 48 hrs by coulter counting analysis; type: functional; conditions: OVCAR-8, 48 h; method in brief: as §1
[9] = target: Cyclin-dependent kinase 2/cyclin E1 (Homo sapiens) (UniProt P24864+P24941); experiment: Inhibition of CDK2/Cyclin E1 (unknown origin) at 20 uM after 30 mins by scintillation counting analysis relative to control; type: protein-complex assay; method in brief: as §4
NCI-H460 = experiment: Growth inhibition of human NCI-H460 cells after 48 hrs by coulter counting analysis; type: functional; conditions: NCI-H460, 48 h; method in brief: as §1
CCRF-CEM [10] = experiment: Growth inhibition of human CCRF-CEM cells after 48 hrs by coulter counting analysis; type: functional; method in brief: as §2
A549 = experiment: Growth inhibition of human A549/ATCC cells after 48 hrs by coulter counting analysis; type: functional; conditions: A549, 48 h; method in brief: as §2
NCI-H522 = experiment: Growth inhibition of human NCI-H522 cells after 48 hrs by coulter counting analysis; type: functional; conditions: NCI-H522, 48 h; method in brief: as §1
TK-10 = experiment: Growth inhibition of human TK10 cells after 48 hrs by coulter counting analysis; type: functional; conditions: TK-10, 48 h; method in brief: as §3
[11] = Growth inhibition of human OVCAR8 cells at 10 uM after 48 hrs by sulforhodamine B assay relative to control; type: functional; conditions: OVCAR-8, 48 h, read-out: GI
Method in brief: (§5)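 NCI-60 primary screen at a single 10 µM dose. Continuous 48 h exposure, with growth or viability estimated by sulforhodamine B protein staining. Reported as percent growth inhibition of treated cells relative to untreated growth.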

MDA-MB-468 = experiment: Growth inhibition of human MDA-MB-468 cells at 10 uM after 48 hrs by sulforhodamine B assay relative to control; type: functional; conditions: MDA-MB-468, 48 h, read-out: GI; method in brief: as §5
[12] = Growth inhibition of human UO31 cells at 10 uM after 48 hrs by sulforhodamine B assay relative to control; type: functional; conditions: UO-31, 48 h, read-out: GI
Method in brief: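 NCI-60 primary single-dose screen at 10 µM with continuous 48 h exposure. Cell viability/growth read by sulforhodamine B protein staining. Reported as percent growth inhibition relative to untreated cells.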

DU-145 [13] = experiment: Growth inhibition of human DU145 cells at 10 uM after 48 hrs by sulforhodamine B assay relative to control; type: functional; conditions: DU-145, 48 h, read-out: GI
Method in brief: (§6)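 NCI-60 primary screen at a single dose of 10 µM with 48 h continuous exposure. Growth or viability read by sulforhodamine B protein staining and expressed as percent growth inhibition versus untreated cells.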

SNB-75 = experiment: Growth inhibition of human SNB75 cells at 10 uM after 48 hrs by sulforhodamine B assay relative to control; type: functional; conditions: SNB-75, 48 h, read-out: GI; method in brief: as §5
CCRF-CEM [14] = experiment: Growth inhibition of human CCRF-CEM cells at 10 uM after 48 hrs by sulforhodamine B assay relative to control; type: functional; conditions: read-out: GI; method in brief: as §6
SR = experiment: Growth inhibition of human SR cells after 48 hrs by coulter counting analysis; type: functional; method in brief: as §1

## COc1c2ccoc2c(/C=C/C=O)c2oc(-c3ccccc3)cc(=O)c12
SW-620
  GI50: 2.16 µM
SK-MEL-5
  GI50: 3.04 µM
SNB-19
  GI50: 12 µM
DU-145 [1]
  GI50: 10.7 µM
A498
  GI50: 7.44 µM
CAKI-1
  GI50: 15.4 µM
[2]
  GI50: 16.1 µM
PC-3
  GI50: 3.23 µM
[3]
  GI50: 4.26 µM
K562
  GI50: 3.21 µM
[4]
  GI50: 11.5 µM
SN12C
  GI50: 2.71 µM
[5]
  GI50: 7.2 µM
[6]
  inhibition: 58%
NCI-H23
  GI50: 2.44 µM
MDA-MB-231
  GI50: 4.1 µM
HCT-116
  GI50: 1.7 µM
[7]
  GI50: 2.88 µM
HOP-62
  GI50: 2.49 µM
[8]
  GI50: 2.86 µM
[9]
  inhibition: 6%
NCI-H460
  GI50: 11.3 µM
CCRF-CEM [10]
  GI50: 1.85 µM
A549
  GI50: 21.5 µM
NCI-H522
  GI50: 17.6 µM

## COc1c2occc2c(OC)c2c(=O)c(CN3CCOCC3)c(/C=C/c3ccc(N(C)C)cc3)oc12
SW-620
  GI50: 2.38 µM
SK-MEL-5
  GI50: 1.09 µM
SK-MEL-5; read-out: LC50 (the source's name)
  CC50: 4.99 µM
SNB-19
  GI50: 1.98 µM
DU-145 [1]
  GI50: 1.67 µM
A498
  GI50: 2.34 µM
TK-10
  GI50: 2.46 µM
[11]
  inhibition of growth at 10 µM: 80%
CAKI-1
  GI50: 1.89 µM
[2]
  GI50: 2.62 µM
PC-3
  GI50: 1.69 µM
[3]
  GI50: 1.81 µM
K562
  GI50: 1.85 µM
[4]
  GI50: 2.54 µM
SN12C
  GI50: 2.45 µM
[6]
  inhibition: 13%
MDA-MB-468
  inhibition of growth at 10 µM: 70%
NCI-H23
  GI50: 2.56 µM
[12]
  inhibition of growth at 10 µM: 63%
MDA-MB-231
  GI50: 2.22 µM
HCT-116
  GI50: 2.11 µM
DU-145 [13]
  inhibition of growth at 10 µM: 93%
SNB-75
  inhibition of growth at 10 µM: 99%
HOP-62
  GI50: 2.33 µM
[8]
  GI50: 5.15 µM
[9]
  inhibition: 0%
NCI-H460
  GI50: 2.02 µM
  LC50 (lethal concentration, 50% net cell kill): 8.48 µM
CCRF-CEM [14]
  inhibition of growth at 10 µM: 95%
CCRF-CEM [10]
  GI50: 1.17 µM
A549
  GI50: 2.83 µM
NCI-H522
  GI50: 1.83 µM

## C=CCc1c(O)c(C(=O)/C=C/c2ccccc2)c(OC)c2ccoc12
SW-620
  GI50: 3.32 µM
SK-MEL-5
  GI50: 2.66 µM
SR
  GI50: 2.15 µM
SNB-19
  GI50: 2.85 µM
DU-145 [1]
  GI50: 4.92 µM
A498
  GI50: 1.74 µM
TK-10
  GI50: 4.96 µM
CAKI-1
  GI50: 2.8 µM
[2]
  GI50: 1.73 µM
PC-3
  GI50: 3.68 µM
[3]
  GI50: 1.85 µM
K562
  GI50: 2.87 µM
[4]
  GI50: 2.56 µM
SN12C
  GI50: 3.79 µM
[5]
  GI50: 3.9 µM
[6]
  inhibition: 38%
NCI-H23
  GI50: 2.52 µM
MDA-MB-231
  GI50: 3.11 µM
HCT-116
  GI50: 3.03 µM
[7]
  GI50: 2.63 µM
HOP-62
  GI50: 5.32 µM
[8]
  GI50: 3.13 µM
[9]
  inhibition: 0%
NCI-H460
  GI50: 2.79 µM
CCRF-CEM [10]
  GI50: 2.75 µM
A549
  GI50: 4.41 µM
NCI-H522
  GI50: 2.15 µM

## COc1ccccc1/C=C/C(=O)c1c(O)cc2occc2c1OC
SW-620
  GI50: > 100 µM
SK-MEL-5
  GI50: > 100 µM
SNB-19
  GI50: 30.8 µM
DU-145 [1]
  GI50: 23.5 µM
A498
  GI50: 46 µM
TK-10
  GI50: 21.9 µM
CAKI-1
  GI50: > 100 µM
[2]
  GI50: > 100 µM
PC-3
  GI50: > 100 µM
[3]
  GI50: 14.9 µM
[4]
  GI50: > 100 µM
SN12C
  GI50: > 100 µM
[5]
  GI50: 38.2 µM
[6]
  inhibition: 17%
MDA-MB-468
  inhibition of growth at 10 µM: 84%
NCI-H23
  GI50: 22.4 µM
MDA-MB-231
  GI50: 33.1 µM
HCT-116
  GI50: 40.4 µM
DU-145 [13]
  inhibition of growth at 10 µM: 78%
[7]
  GI50: 28.2 µM
HOP-62
  GI50: 19.3 µM
[8]
  GI50: 53.8 µM
[9]
  inhibition: 6%
NCI-H460
  GI50: > 100 µM
CCRF-CEM [14]
  inhibition of growth at 10 µM: 63%
CCRF-CEM [10]
  GI50: 9.72 µM
A549
  GI50: > 100 µM
NCI-H522
  GI50: > 100 µM
